# MrgX1 ag – human MrgX1 receptor agonism, primary screen; AID 588627; 0.44% of 310,000 active; Q96LB2; B-score at 10 µM; MrgX1-HEK293 cells, Fluo-4 calcium fluorescence, agonist mode; hits give high values;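 active = calcium response B-score plate-corrected fluorescence ratio at least 3 library SD, with starting fluorescence B-score inside 5 SD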
# Target sequence (Q96LB2 whole entry, looked up): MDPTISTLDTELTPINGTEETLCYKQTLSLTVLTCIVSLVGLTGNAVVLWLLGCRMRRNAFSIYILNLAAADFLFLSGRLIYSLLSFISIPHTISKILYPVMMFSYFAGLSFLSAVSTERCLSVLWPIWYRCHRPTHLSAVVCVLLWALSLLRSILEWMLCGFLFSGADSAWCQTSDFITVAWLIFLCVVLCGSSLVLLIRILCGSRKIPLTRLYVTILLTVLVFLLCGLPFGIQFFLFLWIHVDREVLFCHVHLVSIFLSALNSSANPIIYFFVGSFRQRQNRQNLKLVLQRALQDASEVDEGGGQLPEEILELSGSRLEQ
#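 Material: MrgX1-expressing HEK293 cells / Dosing: compound as first of three additions / Incubation: overnight seeding, then 1 h dark dye loading / Signal: Fluo-4 NW calcium fluorescence / Evaluation: B-scored fluorescence response ratio / Benchmarks: positive and negative control wells on each plate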
# MrgX1 antagonist – human MrgX1 receptor antagonism, primary screen; MRGX1-HEK293 calcium flux, Fluo-4, BAM8-22 antagonism; hits give low values; B-score at 10 µM; 1.3% of 310,000 active; AID 588676;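 active = calcium-response B-score plate-corrected more than 3 library SD below zero, starting fluorescence within 5 deviations, no agonist response on first addition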;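 note: peak minus trough fluorescence over baseline after final BAM8-22 challenge near maximal dose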
# RGS4 block – inhibitors of human RGS4. P49798. HEK293 M3R/RGS4 inducible, Fluo-4 calcium flux; hits give high values; triggered by carbachol at its EC20. B-score at 10 µM. 0.45% of 310,000 active. AID 463165;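 active = B-score, a plate-corrected calcium signal, over three deviations above library mean, with baseline fluorescence within five deviations of library mean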;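 note: RGS4 expression induced by doxycycline in cells with stable M3 receptor; B-score is computed from the integrated fluorescence ratio over baseline after carbachol; higher B-score means a larger calcium signal and so more RGS4 inhibition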
# Target sequence (P49798 whole entry, looked up): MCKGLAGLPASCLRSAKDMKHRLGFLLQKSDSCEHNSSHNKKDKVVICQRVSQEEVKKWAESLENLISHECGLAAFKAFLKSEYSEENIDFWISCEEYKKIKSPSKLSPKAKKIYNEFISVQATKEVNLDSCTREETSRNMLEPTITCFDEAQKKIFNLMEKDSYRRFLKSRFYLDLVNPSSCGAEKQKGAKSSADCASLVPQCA
# MrgX1 PAM – allosterically activates human MrgX1 receptor signaling. B-score at 10 µM. 0.63% of 310,000 active. Q96LB2. MrgX1-HEK293, Fluo-4 calcium flux, FDSS; hits give high values;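 active = plate-corrected calcium response at least 3 library SD above typical, normal starting fluorescence, not activating the receptor alone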;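 note: compound read alongside a low EC10 to EC30 dose of BAM8-22 agonist; peak minus trough fluorescence over baseline measured at the second addition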
# RGS4 pot – potentiators or activators of RGS4; HEK293 M3R/inducible RGS4, carbachol calcium flux Fluo4; hits give low values; B-score at 10 µM; 0.92% of 310,000 active; AID 463111;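 active = B-score of the integrated calcium signal more than 4 SD below the library mean, with starting fluorescence not abnormally high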;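 note: negative B-score means reduced calcium response which marks RGS4 activation or potentiation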
#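 Assay system: HEK293 FlpIn-TREx cells, stable M3R, doxycycline-inducible RGS4 / Probe or stimulus: carbachol, ECmax concentration / Times: overnight RGS4 induction, 30 min dye load 37 °C, 20 min compound RT / Signal: kinetic calcium fluorescence imaging with Fluo4-AM dye, 2 µM / Measure: Agonist-evoked peak-minus-minimum fluorescence over baseline, integrated ratio, B score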
# * marks the source's active call; other numbers are inactive results; i = inactive; / = not tested or not shown. The list is not random: actives were taken first. Their share in the collection is about 3.5%.
SMILES,MrgX1 ag,MrgX1 antagonist,RGS4 block,MrgX1 PAM,RGS4 pot
CCCCCn1c(SCc2ccncc2)nc2cc(C(=O)NCc3ccco3)ccc2c1=O,i,i,i,i,-8.03*
COc1ccc(/C=C2\CCC/C(=C\C=N\N(C)C)C2=O)cc1,i,i,i,i,i
CCOC(=O)c1cnc2c(C)cccc2c1NCCc1ccc(OC)c(OC)c1,i,i,i,i,-7.42*
CC(C)[C@@H]1CC[C@@H](C)C[C@H]1OC(=O)C[n+]1cc(-c2ccc(Cl)cc2)n2c1CCCCC2,i,-7.43*,i,i,i
CC(C)=CC(=O)OCC(=O)Nc1cccc([N+](=O)[O-])c1,i,-8.62*,i,i,i
CCOc1cc(C(=O)NC(=S)Nc2nc(C)cc(C)n2)cc(OCC)c1OCC,i,i,i,i,i
O=C(O)c1ccc(Nc2ncnc3scc(-c4ccccc4)c23)cc1,29.5*,i,i,i,i
CCCOc1ccc(C(=O)NNC(=S)NC(=O)CC)cc1,51.3*,i,i,i,i
CCC(=O)Oc1ccc(C2NC(=O)c3ccccc3O2)cc1OC (stereo not given),i,i,i,i,-7.59*
CCN1C(=O)/C(=C/C=C2\N(CC)c3cc(S(=O)(=O)N(C)C)ccc3N2c2ccccc2)SC1=S,36.4*,i,i,i,i
COc1ccc(-n2c(NC(=O)c3ccco3)c(C#N)c3nc4ccccc4nc32)cc1,i,i,i,7.11*,i
Cc1ccc(NNC(=O)c2ccno2)cc1C,i,i,i,i,-7.48*
CC(=O)NC1C(=O)N(CCN2CCOCC2)c2ccc(C)cc21 (stereo not given),i,-6.1*,i,i,i
COc1ccc(CCNC(=O)CC2SC(=NCCc3ccccc3)NC2=O)cc1OC (stereo not given),i,i,i,i,i
Cc1cc2c(=O)oc(-c3ccc(F)cc3)nc2s1,i,-23.4*,i,i,i
Cc1ccc(C(=O)c2cc([N+](=O)[O-])ccc2N2CCCCC2)cc1C,i,i,i,i,-7.59*
CN(C)CCCN(C(=O)c1ccc(S(=O)(=O)N(C)C2CCCCC2)cc1)c1nc2ccc(Br)cc2s1,i,i,i,i,-8.65*
Cc1ccc(/C=N/N2CCN(Cc3ccccc3)CC2)cc1,i,i,i,i,i
CCOC(=O)c1c(C)n(-c2ccccc2)c2ccc(OCCN(C)C)cc12,i,i,i,i,i
O=C(Nc1ccccc1)c1cc2ccccc2c(=O)s1,i,-7.78*,i,i,i
Clc1ccccc1Cn1nnc2c(Nc3ccccc3)ncnc21,i,i,i,i,i
Cc1ccc(C)c(C2C(C#N)=C(N)Oc3cc(C)oc(=O)c32)c1 (stereo not given),i,i,i,i,i
COc1ccc(OC)c(-c2csc(NC(=O)CN3C(=O)C4CCCCC4C3=O)n2)c1 (stereo not given),i,i,i,i,i
CCOC(=S)SCc1cn2cccc(C)c2n1,i,i,i,i,i
C=CCOc1ccc(/C=C/C(=O)OCC(=O)N2CCCc3ccccc32)cc1,i,-9.46*,i,i,i
SMILES,MrgX1 ag,MrgX1 antagonist,RGS4 block,MrgX1 PAM,RGS4 pot
CCOC(=O)c1cccc(N/C=C/C(=O)c2ccc(OC)c(OC)c2)c1,i,i,i,i,-8.3*
O=C1/C(=C/C=C/c2ccco2)SC(=S)N1c1ccc(O)cc1,i,i,i,16.5*,i
CCCCOc1ccc(C2=CSC3=NCCN23)cc1[N+](=O)[O-],i,i,i,i,-7.36*
CCOc1cc(CNc2ccc(OC)cc2)cc(Br)c1OCC(=O)NC(C)(C)C,i,i,i,i,i
NC1=NC[C@@H](Cc2ccc(O)cc2)N1CCc1cc(C(F)(F)F)cc(C(F)(F)F)c1,i,i,i,i,i
CCN(CC)CCCNC(=O)c1ccc(N2CCCCC2)c(NS(=O)(=O)c2ccc(C)cc2)c1,26.6*,i,i,i,i
CC1CC1C(=O)OCC(=O)NNC(=O)COc1ccc(Br)cc1 (stereo not given),i,-6.49*,i,i,i
Cc1cc(C)c2cc3c(N)c(C(=O)N4CCc5ccccc5C4)sc3nc2c1,i,-8.46*,i,i,-7.96*
Cc1cccc(CN2CCSc3sccc3C2=O)c1,i,i,i,i,i
COC1=C(Nc2ccc(OC)cc2)C(=O)c2ccccc2C1=O,i,i,i,7.79*,i
Cc1ccc(NC(=O)c2ccccc2Br)cc1S(=O)(=O)N(C)C,i,i,i,i,i
O=C1c2ccccc2-c2c1cccc2C(=O)N1CCCCC1,i,i,i,i,i
CCc1ccc(/C=C2\C(=N)N3N=C(CC(=O)N4CCCCC4)SC3=NC2=O)cc1,i,i,i,i,i
O=c1[nH]c(SCc2ccc([N+](=O)[O-])cc2)nc2[nH]ncc12,i,i,i,i,i
NC(=S)N/N=C/c1coc2ccc(Cl)cc2c1=O,i,i,i,i,i
Cc1ccc(S(=O)(=O)NCCC(=O)N2CCN(S(=O)(=O)c3ccccc3)CC2)cc1C,i,i,i,i,i
CC1C(=NO)C(C)C(c2ccccc2)NC1c1ccccc1 (stereo not given),i,i,i,i,i
COc1ccc(CCNC(=O)c2cc(C(=O)c3cc(C)ccc3O)cn(CCc3ccc(OC)cc3)c2=O)cc1,i,i,i,i,-8.73*
COc1cc(C2Oc3cc(C4Oc5cc(O)cc(O)c5C(=O)C4O)ccc3OC2CO)ccc1O (stereo not given),i,i,i,8.77*,i
O=Cc1ccnc(-c2ccc(OC(=O)c3ccco3)cc2)n1,75.5*,i,i,i,i
CC(=O)Nc1ccc(Br)c2ccccc12,i,i,i,i,i
CCCCCCCCCn1ccc(=N)cc1,i,i,i,i,i
Cc1ccc(-c2cc(-c3ccccc3O)nc(N/N=C/c3cccnc3)n2)cc1,i,i,i,i,i
O=C(c1ccccc1)C(Nc1ccccn1)c1ccccc1 (stereo not given),i,i,i,i,-7.47*
CC1(C)CC(NC(=O)c2ccc(Cl)c(S(=O)(=O)N(Cc3ccccc3)c3ccccc3)c2)CC(C)(C)N1,i,i,i,i,i

# Bioassay records (PubChem BioAssay)
